S1P4 ag: agonists of human S1P4 receptor | 220,000 compounds, 0.35% hits | activation, % at 4.98 µM | S1P4-expressing cell line, agonist reporter assay | AID 1509 | O95977; in the data active = activation above about 11%;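 note: 0% = DMSO vehicle and 100% = reference agonist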
Rad51 HR inh: blocks human Rad51 in homologous recombination; hRad51 DNA strand exchange, fluorescence dequenching; inhibition, % at 10 µM; 200,000 compounds, 0.085% hits; AID 1385;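 active = inhibition above 40% at the single screening dose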;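 note: 0% = DMSO control wells and 100% = blanks with heterologous ssDNA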
Target sequence (Q06609 whole entry, looked up): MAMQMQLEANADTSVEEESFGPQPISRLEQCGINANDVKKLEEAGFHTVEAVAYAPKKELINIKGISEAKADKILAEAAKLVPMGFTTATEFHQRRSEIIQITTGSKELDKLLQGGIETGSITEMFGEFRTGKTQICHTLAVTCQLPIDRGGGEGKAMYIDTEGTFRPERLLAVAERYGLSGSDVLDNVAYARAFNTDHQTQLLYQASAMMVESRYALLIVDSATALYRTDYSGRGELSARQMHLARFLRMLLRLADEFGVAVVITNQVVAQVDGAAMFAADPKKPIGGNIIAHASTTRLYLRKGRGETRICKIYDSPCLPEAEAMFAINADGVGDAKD
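Test system – preformed human Rad51 ssDNA filaments · Reagent – Donor/quencher-labelled 47-bp dsDNA substrate · Incubation – 37 °C 15-min filament assembly, 30-min compound preincubation, 15-min exchange · Signal – FRET fluorescence dequenching, excitation 485 nm, emission 520 nm · Read-out – percent inhibition from fluorescence, normalised to plate control and blank means · Benchmarks – plate control and blank wells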
Biofilm kill mix: mixtures killing C. albicans biofilm. C. albicans biofilm persisters + clotrimazole, fluorescence viability; primary screen in compound mixtures of four per well. inhibition, % at 7.6 µM. 120,000 compounds, 0.02% hits. AID 1242;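 active = inhibition above 30.3% in the primary screen of four-compound pools, then above 30% when the compound was retested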;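 note: compounds exposed to preformed 24 h biofilms for 48 h; 0% = untreated biofilm control and 100% = clotrimazole plus chlorhexidine kill blank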
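Incubation: 24 h biofilm formation, then 48 h compound exposure, 37 °C | Material: C. albicans biofilms | Buffer or medium: RPMI/MOPS medium, pH 7.0 | Measured by: 2-h Alamar Blue fluorescence, 535/590 nm excitation/emission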
HMGR II inh: inhibitors of class II HMG-CoA reductase from Enterococcus faecalis; purified E. faecalis HMGR, NADPH absorbance 340 nm kinetic; inhibition, % at 10 µM; 190,000 compounds, 0.41% hits; AID 1066;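 active = inhibition above a set limit, the median over all tested compounds plus 3 SD, cut at about 9.5% in these data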;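 note: enzyme runs in reverse so mevalonate oxidation gives rising NADPH absorbance; 0% = complete reaction with DMSO and 100% = background rate lacking mevalonate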
S1P3 antag-1: blocks the human S1P3 receptor; inhibition, % at 4.98 µM; Q99500; 170,000 compounds, 0.27% hits; AID 485; CHO S1P3 NFAT-BLA reporter, FRET fluorescence, antagonist mode;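 active = inhibition above the plate cutoff, the mean inhibition of test wells on that plate plus 3 SD, cut at about 28% in these data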;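 note: cells challenged with S1P at its EC80 of 0.8 µM; blue over green emission ratio from cleaved BLA substrate after 4 h stimulation; 0% = S1P-stimulated wells and 100% = unstimulated DMSO-only wells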
S1P4 antag: antagonists of human S1P4 receptor; 220,000 compounds, 0.26% hits; inhibition, % at 4.98 µM; S1P4-expressing cells, antagonist mode, reporter read-out; AID 1510; O95977; in the data active = inhibition above about 29%;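 note: 0% = wells stimulated with agonist and 100% = vehicle wells without agonist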
S1P3 antag-2: confirmation of human S1P3 receptor antagonists; inhibition, % at 4.98 µM; shares compounds with S1P3 antag-1; 240 compounds, 30% hits; AID 1429; CHO S1P3 NFAT-BLA reporter, FRET, antagonist mode;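 active = inhibition above the hit threshold that was computed for the earlier primary screen, cut at about 30% in these data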;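 note: 0% = S1P-stimulated wells and 100% = unstimulated DMSO-only wells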
Active calls of the source: *; nt = no result shown; ! = a repeat was not active. Shown are actives, neighbours in structure and some others; about 1.2% of the full set was active somewhere.

SMILES	S1P4 ag	Rad51 HR inh	Biofilm kill mix	HMGR II inh	S1P3 antag-1	S1P4 antag	S1P3 antag-2
Cc1ccc(C(=O)NCCc2nnc3ccc(SCC(=O)Nc4ccccc4C)nn23)cc1	-1	-5	4	-5	-12	-2	nt
CC1(C)CC(=O)c2c(nc(SCC(=O)Nc3nsc(-c4ccccc4)n3)c(C#N)c2-c2ccccc2)C1	2	0	nt	4	nt	-13	nt
CCC1Oc2ccccc2N(CC(=O)Nc2ccccc2OC)C1=O (stereo not drawn)	0	-6	nt	-2	nt	12	nt
O=C(NC(=S)Nn1cnc2c(cnn2-c2ccccc2)c1=O)c1ccccc1	2	2	18	5	-12	-7	nt
S=c1[nH]ccn1-c1ccccc1Cl	0	14	16	nt	73*!	-3	-13
CCNc1nc(N2CCCC2)nc(N2CCCC2)n1	-3	6	13	0	-10	4	nt
CC1C(c2ccccc2)N(C)C(c2ccccc2)CC1(O)c1ccc(F)cc1 (stereo not drawn)	-3	2	-1	-2	31*	6	48*
CC(C)CNC(=O)c1cccc(NC(=O)Cc2ccc(Br)cc2)c1	0	7	9	-8	30*	-14	-14
COc1cc(/C=C(\NC(C)=O)C(=O)Nc2ccc(NC(C)=O)cc2)ccc1OC(C)=O	-1	-4	11	-4	-14	14	nt
CO/N=C/c1ccc(Oc2ccc(C)cc2)nc1	-1	-9	nt	5	nt	5	nt
COc1ccc(-c2[nH]n(-c3ccc([N+](=O)[O-])cc3)c(=O)c2C=NCCN2CCNCC2)cc1	1	17	9	0	4	-9	nt
O=C(Nc1ccccc1C(=O)N/N=C/c1ccco1)c1ccccc1	0	0	14	-5	-5	-2	nt
CC(C)(C)c1cc(C(=O)Nc2ccc(F)cc2)n(Cc2ccc(F)cc2)n1	0	7	7	nt	30*	11	24
COc1cnc(-c2ccccn2)nc1NC(C)C	1	21	-2	-3	29*	-4	19
Cc1ccc(NC(=O)C(C)c2ccc([N+](=O)[O-])cc2)cc1Cl (stereo not drawn)	0	16	-6	-6	49*	11	48*
O=C(Nc1ccc(F)cc1F)c1c(C(F)(F)F)ccnc1Oc1ccc(Cl)cc1	-2	-1	15	nt	44*	-1	55*
O=[N+]([O-])c1ccc(/C=C/C2=NN(c3ccccc3)C(c3ccco3)C2)o1 (stereo not drawn)	1	-110	7	-2	38*	-11	9
COc1ccc(CN2C(=O)[C@@H]3Cc4c([nH]c5ccccc45)C(C)(C)N3C2=O)cc1	nt	-5	nt	nt	nt	nt	nt
Cc1ccc(Nc2nc(-c3cccnc3)nc3ccccc23)cc1	1	nt	2	nt	35*	-4	14
COc1ccc(/C=N/Nc2nc(N3CCCC3)nc(N3CCCC3)n2)cc1	0	-8	-3	1	-8	-26	nt
Cc1ccc(NC(=O)C(c2ccccc2)C2CCCC2)cc1 (stereo not drawn)	4	-2	1	-7	60*	-6	70*
CC(=O)c1c(C)[nH]c(C(=O)NC(C)c2ccccc2)c1C (stereo not drawn)	-3	-8	8	-5	38*	-5	-11
Cc1ccc(S(=O)(=O)NCCc2nnc3ccc(SCC(=O)Nc4nc5ccccc5s4)nn23)cc1	-1	-4	10	-5	28*	-9	-5
Cc1ccc(C)c(OCCCC(=O)Nc2ccc(N3CCOCC3)cc2)c1	-1	0	nt	2	4	-26	nt
O=C(N/N=C/c1ccc(-c2ccc([N+](=O)[O-])cc2)o1)[C@H]1C[C@@H]1c1ccccc1	0	-50	1	nt	45*	0	63*
O=C(Nc1ccc(Cl)c(Cl)c1)c1ccc(Cn2c(=O)[nH]c3ccsc3c2=O)cc1	-2	1	0	2	-3	6	nt
COc1cc(/C=C2\SC(=O)N(c3ccc(O)cc3)C2=O)cc(OC)c1OC	3	nt	19	nt	31*	-19	-1
Cc1nn(C)c(C)c1CN(Cc1nc(CCC(C)C)no1)C(C)C	-1	-2	27	1	32*	-4	13

Screening results deposited in PubChem BioAssay by several laboratories.
